Measured values: ChEMBL document CHEMBL4004835, “Discovery of Novel Disruptor of Silencing Telomeric 1-Like (DOT1L) Inhibitors using a Target-Specific Scoring Function for the (S)-Adenosyl-l-methionine (SAM)-Dependent Methyltransferase Family” (J Med Chem, 2017)
Calls of active or inactive are those of the source. The calls are words filed in the database; no cut-off is given here.

What was measured:
[1] = biological target: T1, Histone-lysine N-methyltransferase, H3 lysine-79 specific (Homo sapiens, UniProt Q8TEK3); experiment: Inhibition of N-terminal 6His-tagged human DOT1L (1 to 416 residues) expressed in Escherichia coli BL21(DE3) at 50 and 100 uM preincubated for 15 mins followed by [3H]-SAM addition measured after 120 mins by radioactive methylation assay
In short: (§1)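 DOT1L and compound preincubated 15 min at room temperature; oligonucleosome and 3H-SAM added; reaction 120 min at room temperature, stopped with cold SAM; transferred to 0.5% PEI-pretreated filter plate, washed 3× with water, read by liquid scintillation counting.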
Target sequence in this assay (Q8TEK3 whole entry, looked up, the tested form may be a part): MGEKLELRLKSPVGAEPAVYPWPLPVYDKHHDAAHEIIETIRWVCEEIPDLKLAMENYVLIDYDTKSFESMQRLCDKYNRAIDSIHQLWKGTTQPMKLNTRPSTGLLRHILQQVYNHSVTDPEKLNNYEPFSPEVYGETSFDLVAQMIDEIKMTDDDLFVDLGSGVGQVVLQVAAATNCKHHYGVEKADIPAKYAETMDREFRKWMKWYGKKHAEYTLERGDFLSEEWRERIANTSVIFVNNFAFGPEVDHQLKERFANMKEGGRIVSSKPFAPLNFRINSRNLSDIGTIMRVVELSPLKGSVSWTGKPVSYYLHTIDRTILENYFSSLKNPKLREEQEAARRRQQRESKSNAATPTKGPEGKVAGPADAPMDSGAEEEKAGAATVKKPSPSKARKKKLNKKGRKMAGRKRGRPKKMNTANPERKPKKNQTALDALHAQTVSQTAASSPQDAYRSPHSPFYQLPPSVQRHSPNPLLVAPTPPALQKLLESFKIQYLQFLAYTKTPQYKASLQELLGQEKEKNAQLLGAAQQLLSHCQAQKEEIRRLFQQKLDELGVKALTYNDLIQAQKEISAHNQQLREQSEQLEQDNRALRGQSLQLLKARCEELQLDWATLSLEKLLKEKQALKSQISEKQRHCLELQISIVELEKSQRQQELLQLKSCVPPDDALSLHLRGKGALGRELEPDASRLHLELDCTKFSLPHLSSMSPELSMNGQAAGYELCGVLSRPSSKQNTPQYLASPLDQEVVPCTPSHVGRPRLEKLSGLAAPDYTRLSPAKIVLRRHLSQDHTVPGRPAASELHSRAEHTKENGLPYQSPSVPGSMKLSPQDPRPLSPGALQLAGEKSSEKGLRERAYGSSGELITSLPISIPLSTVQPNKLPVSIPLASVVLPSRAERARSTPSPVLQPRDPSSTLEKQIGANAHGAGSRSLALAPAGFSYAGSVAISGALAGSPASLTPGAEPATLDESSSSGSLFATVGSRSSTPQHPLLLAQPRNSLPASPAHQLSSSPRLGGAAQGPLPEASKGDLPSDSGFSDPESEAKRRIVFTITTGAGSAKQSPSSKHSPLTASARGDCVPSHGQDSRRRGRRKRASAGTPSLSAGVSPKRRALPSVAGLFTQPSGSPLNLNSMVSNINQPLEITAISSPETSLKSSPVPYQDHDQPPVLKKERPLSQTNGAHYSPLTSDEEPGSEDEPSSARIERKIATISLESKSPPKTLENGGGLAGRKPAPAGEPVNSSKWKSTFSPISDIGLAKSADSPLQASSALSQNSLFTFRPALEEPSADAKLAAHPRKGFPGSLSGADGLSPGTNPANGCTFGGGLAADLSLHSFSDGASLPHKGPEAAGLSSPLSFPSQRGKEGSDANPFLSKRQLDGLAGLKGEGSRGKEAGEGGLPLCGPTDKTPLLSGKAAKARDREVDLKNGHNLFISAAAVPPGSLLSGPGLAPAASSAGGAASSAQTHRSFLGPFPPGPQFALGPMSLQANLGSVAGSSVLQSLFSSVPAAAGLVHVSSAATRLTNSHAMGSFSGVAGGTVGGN

[2] = biological target: T1, Histone-lysine N-methyltransferase, H3 lysine-79 specific; experiment: Inhibition of N-terminal 6His-tagged human DOT1L (1 to 416 residues) expressed in Escherichia coli BL21(DE3) at preincubated for 15 mins followed by [3H]-SAM addition measured after 120 mins by radioactive methylation assay; in short: as §1
Target sequence in this assay (Q8TEK3 whole entry, the tested form may be a part): as the sequence (Q8TEK3 whole entry, looked up, the tested form may be a part) above

[3] = biological target: DNA (cytosine-5)-methyltransferase 1 (Homo sapiens) (UniProt P26358); experiment: Inhibition of DNMT1 (unknown origin) at 50 and 100 uM preincubated for 15 mins followed by poly(dI-DC) substrate and [3H]-SAM addition after 120 mins by liquid MicroBeta counting
Chain of DNA (cytosine-5)-methyltransferase 1 (Homo sapiens) (P26358 whole entry): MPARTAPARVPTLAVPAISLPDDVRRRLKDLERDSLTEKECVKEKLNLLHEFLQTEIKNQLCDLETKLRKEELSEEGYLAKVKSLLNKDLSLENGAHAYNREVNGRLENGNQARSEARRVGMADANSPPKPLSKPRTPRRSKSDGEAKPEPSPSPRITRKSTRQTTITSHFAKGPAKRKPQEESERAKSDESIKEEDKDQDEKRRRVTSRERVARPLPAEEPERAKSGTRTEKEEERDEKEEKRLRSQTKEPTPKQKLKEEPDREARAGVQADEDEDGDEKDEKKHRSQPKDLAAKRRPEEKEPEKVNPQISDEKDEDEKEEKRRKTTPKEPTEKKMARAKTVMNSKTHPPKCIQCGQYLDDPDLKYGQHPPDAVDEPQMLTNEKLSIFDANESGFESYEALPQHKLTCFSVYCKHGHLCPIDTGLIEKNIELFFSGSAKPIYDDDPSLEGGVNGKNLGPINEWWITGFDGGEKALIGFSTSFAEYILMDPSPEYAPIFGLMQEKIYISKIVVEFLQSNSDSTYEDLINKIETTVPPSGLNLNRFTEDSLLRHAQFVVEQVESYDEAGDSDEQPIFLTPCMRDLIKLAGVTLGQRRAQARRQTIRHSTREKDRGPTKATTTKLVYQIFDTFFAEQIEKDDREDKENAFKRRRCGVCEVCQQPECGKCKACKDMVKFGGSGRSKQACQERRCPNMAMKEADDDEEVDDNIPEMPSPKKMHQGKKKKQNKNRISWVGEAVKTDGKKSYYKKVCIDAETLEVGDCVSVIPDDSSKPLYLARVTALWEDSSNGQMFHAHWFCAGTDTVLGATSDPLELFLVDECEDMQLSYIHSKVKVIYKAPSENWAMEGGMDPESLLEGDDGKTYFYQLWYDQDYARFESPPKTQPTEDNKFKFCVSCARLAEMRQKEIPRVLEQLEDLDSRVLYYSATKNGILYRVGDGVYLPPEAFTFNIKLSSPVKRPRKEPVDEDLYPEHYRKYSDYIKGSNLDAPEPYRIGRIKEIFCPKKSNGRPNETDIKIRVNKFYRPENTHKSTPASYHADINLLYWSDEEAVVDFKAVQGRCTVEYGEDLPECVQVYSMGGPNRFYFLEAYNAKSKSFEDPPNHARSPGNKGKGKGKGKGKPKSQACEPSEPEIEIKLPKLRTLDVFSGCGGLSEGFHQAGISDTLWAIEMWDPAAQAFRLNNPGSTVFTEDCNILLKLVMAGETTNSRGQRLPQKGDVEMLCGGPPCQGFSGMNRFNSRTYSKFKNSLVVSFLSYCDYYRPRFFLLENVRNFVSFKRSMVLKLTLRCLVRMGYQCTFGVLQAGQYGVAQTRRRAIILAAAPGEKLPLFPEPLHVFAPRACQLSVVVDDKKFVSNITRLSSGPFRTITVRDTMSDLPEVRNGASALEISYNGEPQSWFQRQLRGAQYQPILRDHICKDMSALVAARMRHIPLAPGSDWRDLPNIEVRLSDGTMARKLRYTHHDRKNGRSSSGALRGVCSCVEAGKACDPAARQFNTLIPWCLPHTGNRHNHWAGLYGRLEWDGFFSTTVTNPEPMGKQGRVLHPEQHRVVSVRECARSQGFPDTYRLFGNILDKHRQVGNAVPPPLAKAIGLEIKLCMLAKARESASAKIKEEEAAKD
In short: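 In modified Tris buffer, enzyme preincubated 15 min at room temperature; poly(dI-dC) substrate and [3H]SAM added; 120 min at 37 °C; reaction transferred to 0.5% PEI-pretreated filter plates, vacuumed, read by MicroBeta; SAH as positive control.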

[4] = biological target: Histone-lysine N-methyltransferase, H3 lysine-36 specific (Homo sapiens) (UniProt Q96L73); experiment: Inhibition of NSD1 (unknown origin) at 50 and 100 uM preincubated for 15 mins followed by substrate and [3H]-SAM addition after 120 mins by MicroBeta counting
In short: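 In modified Tris buffer, enzyme incubated 15 min at room temperature, then substrate and [3H]SAM added; stopped at 120 min with cold SAM; transferred to a 0.5% PEI-pretreated GF/B plate, washed 3× with water, read by MicroBeta.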

[5] = biological target: Protein arginine N-methyltransferase 5 (Homo sapiens) (UniProt O14744); experiment: Inhibition of PRMT5 (unknown origin) at 50 and 100 uM preincubated for 15 mins followed by substrate and [3H]-SAM addition for 60 mins measured after further 60 mins flashplate assay
Chain of Protein arginine N-methyltransferase 5 (Homo sapiens) (O14744 whole entry): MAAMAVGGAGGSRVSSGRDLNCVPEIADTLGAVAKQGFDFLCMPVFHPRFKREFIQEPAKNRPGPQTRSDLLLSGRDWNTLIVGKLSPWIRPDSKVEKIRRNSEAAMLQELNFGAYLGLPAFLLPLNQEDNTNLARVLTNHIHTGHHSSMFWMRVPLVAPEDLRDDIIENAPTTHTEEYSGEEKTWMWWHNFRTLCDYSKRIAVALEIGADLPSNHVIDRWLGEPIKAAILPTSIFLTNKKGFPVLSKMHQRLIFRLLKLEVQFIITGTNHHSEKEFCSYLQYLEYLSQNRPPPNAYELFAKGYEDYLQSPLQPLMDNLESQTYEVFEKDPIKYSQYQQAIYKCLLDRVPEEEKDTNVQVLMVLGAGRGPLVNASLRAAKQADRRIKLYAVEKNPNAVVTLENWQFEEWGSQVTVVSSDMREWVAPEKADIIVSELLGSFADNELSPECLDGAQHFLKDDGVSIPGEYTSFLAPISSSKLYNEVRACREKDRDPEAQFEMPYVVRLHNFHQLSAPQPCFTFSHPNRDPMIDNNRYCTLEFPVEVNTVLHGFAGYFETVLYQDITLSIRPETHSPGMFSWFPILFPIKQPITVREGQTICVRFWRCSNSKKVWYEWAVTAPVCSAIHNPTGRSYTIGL
In short: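 In modified Tris buffer, enzyme preincubated 15 min at room temperature; substrate and [3H]SAM added for 60 min at room temperature; stopped with cold SAM; transferred to a Flashplate for 60 min, washed 3× with water plus 0.1% Tween-20, read by MicroBeta.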

[6] = biological target: Histone-lysine N-methyltransferase EZH2 (Homo sapiens) (UniProt Q15910); experiment: Inhibition of EZH2 (unknown origin) at 50 and 100 uM preincubated for 15 mins followed by substrate and [3H]-SAM addition for 60 mins in presence of H3K27me peptide measured after 60 mins by liquid scintillation counting method
Chain of Histone-lysine N-methyltransferase EZH2 (Homo sapiens) (Q15910 whole entry, looked up): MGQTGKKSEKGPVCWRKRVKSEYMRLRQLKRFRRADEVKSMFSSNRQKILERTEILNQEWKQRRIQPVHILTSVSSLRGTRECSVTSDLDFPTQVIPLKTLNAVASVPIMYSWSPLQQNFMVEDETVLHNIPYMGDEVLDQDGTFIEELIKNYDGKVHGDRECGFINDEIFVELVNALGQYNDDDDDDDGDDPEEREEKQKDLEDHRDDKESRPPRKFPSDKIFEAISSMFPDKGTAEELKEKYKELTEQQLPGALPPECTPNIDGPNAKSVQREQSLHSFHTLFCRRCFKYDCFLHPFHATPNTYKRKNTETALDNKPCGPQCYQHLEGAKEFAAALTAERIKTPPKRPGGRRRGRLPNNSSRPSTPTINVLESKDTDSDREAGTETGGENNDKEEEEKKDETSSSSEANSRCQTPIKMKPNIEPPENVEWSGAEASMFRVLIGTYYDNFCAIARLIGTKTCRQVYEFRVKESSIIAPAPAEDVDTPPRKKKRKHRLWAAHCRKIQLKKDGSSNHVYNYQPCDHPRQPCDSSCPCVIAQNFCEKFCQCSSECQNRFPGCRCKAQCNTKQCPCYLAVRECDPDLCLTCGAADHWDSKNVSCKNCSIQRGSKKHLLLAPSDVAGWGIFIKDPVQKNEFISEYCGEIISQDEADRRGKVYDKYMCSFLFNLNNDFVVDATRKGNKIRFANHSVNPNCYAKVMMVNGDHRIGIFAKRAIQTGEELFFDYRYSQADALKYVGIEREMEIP
In short: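 In modified Tris buffer with H3K27me peptide, enzyme preincubated 15 min at room temperature; substrate added to start; stopped with cold SAM; mix on Flashplate at least 60 min at room temperature, washed with water plus 0.1% Tween-20, read by scintillation counting.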

[7] = biological target: Protein arginine N-methyltransferase 1 (Homo sapiens) (UniProt Q99873); experiment: Inhibition of PRMT1 (unknown origin) preincubated for 15 mins followed by biotinylated H3R2 substrate/[…]SAM addition for 60 mins measured after further 60 mins by AlphaLISA assay
Chain of Protein arginine N-methyltransferase 1 (Homo sapiens) (Q99873 whole entry, looked up): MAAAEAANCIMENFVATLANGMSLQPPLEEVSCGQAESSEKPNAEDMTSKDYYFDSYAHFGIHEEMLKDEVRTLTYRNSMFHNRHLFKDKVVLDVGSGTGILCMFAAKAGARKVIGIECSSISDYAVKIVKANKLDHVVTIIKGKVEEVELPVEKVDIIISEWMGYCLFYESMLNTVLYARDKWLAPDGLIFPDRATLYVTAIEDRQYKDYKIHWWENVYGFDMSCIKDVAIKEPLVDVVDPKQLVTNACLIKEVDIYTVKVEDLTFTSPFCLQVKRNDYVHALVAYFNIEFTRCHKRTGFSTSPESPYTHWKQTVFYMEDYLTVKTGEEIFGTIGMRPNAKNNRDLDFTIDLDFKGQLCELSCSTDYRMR
In short: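 Enzyme incubated 15 min at room temperature; biotinylated H3R2 peptide (50 nM final) and SAM (300 nM final) added; at 60 min acceptor beads (10 μg/mL final) stop the reaction; after 60 min, donor beads (10 μg/mL final) added, 30 min at room temperature in low light; alpha signal read.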

[8] = tested on: MV4-11; experiment: Induction of cell cycle arrest in human MV4-11 cells assessed as accumulation at G1 phase at 6.25 uM after 48 hrs by propidium iodide/RNase-staining based flow cytometric analysis (reference value: 68.16 %); format: functional
In short: (§2)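 MV4-11 cells (2 × 10^6) seeded in 12-well dishes, treated with different concentrations for 48 h, processed with a PI/RNase staining kit and analysed for cell-cycle distribution by FACSCalibur flow cytometry.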

[9] = tested on: MV4-11; experiment: Induction of cell cycle arrest in human MV4-11 cells assessed as accumulation at G2 phase at 6.25 uM after 48 hrs by propidium iodide/RNase-staining based flow cytometric analysis (reference value: 7.44 %); format: functional; in short: as §2
[10] = tested on: MV4-11; experiment: Induction of cell cycle arrest in human MV4-11 cells assessed as accumulation at S phase at 12.5 uM after 48 hrs by propidium iodide/RNase-staining based flow cytometric analysis (reference value: 24.40 %); format: functional; in short: as §2
[11] = tested on: MV4-11; experiment: Induction of cell cycle arrest in human MV4-11 cells assessed as accumulation at G2 phase at 25 uM after 48 hrs by propidium iodide/RNase-staining based flow cytometric analysis (reference value: 7.44 %); format: functional; in short: as §2
[12] = tested on: MV4-11; experiment: Induction of cell cycle arrest in human MV4-11 cells assessed as accumulation at S phase at 25 uM after 48 hrs by propidium iodide/RNase-staining based flow cytometric analysis (reference value: 24.40 %); format: functional; in short: as §2
[13] = tested on: MV4-11; experiment: Induction of cell cycle arrest in human MV4-11 cells assessed as accumulation at G1 phase at 50 uM after 48 hrs by propidium iodide/RNase-staining based flow cytometric analysis (reference value: 68.16 %); format: functional; in short: as §2
[14] = tested on: MV4-11; experiment: Induction of cell cycle arrest in human MV4-11 cells assessed as accumulation at G2 phase at 50 uM after 48 hrs by propidium iodide/RNase-staining based flow cytometric analysis (reference value: 7.44 %); format: functional; in short: as §2
[15] = tested on: MV4-11; experiment: Induction of apoptosis in human MV4-11 cells assessed as viable cells at 6.25 uM after 72 hrs by annexin V/FITC and propidium iodide staining-based flow cytometric analysis (reference value: 90.3 %); format: functional; settings: MV4-11, 72 h, read-out: Activity
[16] = tested on: MV4-11; experiment: Induction of apoptosis in human MV4-11 cells assessed as early apoptotic cells at 6.25 uM after 72 hrs by annexin V/FITC and propidium iodide staining-based flow cytometric analysis (reference value: 5.66 %); format: functional
[17] = tested on: MV4-11; experiment: Induction of apoptosis in human MV4-11 cells assessed as viable cells at 12.5 uM after 72 hrs by annexin V/FITC and propidium iodide staining-based flow cytometric analysis (reference value: 90.3 %); format: functional; settings: MV4-11, 72 h, read-out: Activity
[18] = tested on: MV4-11; experiment: Induction of apoptosis in human MV4-11 cells assessed as late apoptotic cells at 12.5 uM after 72 hrs by annexin V/FITC and propidium iodide staining-based flow cytometric analysis (reference value: 4.02 %); format: functional
[19] = tested on: MV4-11; experiment: Induction of apoptosis in human MV4-11 cells assessed as viable cells at 25 uM after 72 hrs by annexin V/FITC and propidium iodide staining-based flow cytometric analysis (reference value: 90.3 %); format: functional; settings: MV4-11, 72 h, read-out: Activity
[20] = tested on: MV4-11; experiment: Induction of apoptosis in human MV4-11 cells assessed as necrotic cells at 25 uM after 72 hrs by annexin V/FITC and propidium iodide staining-based flow cytometric analysis (reference value: 0.04 %); format: functional
[21] = tested on: MV4-11; experiment: Induction of apoptosis in human MV4-11 cells assessed as viable cells at 50 uM after 72 hrs by annexin V/FITC and propidium iodide staining-based flow cytometric analysis (reference value: 90.3 %); format: functional; settings: MV4-11, 72 h, read-out: Activity
[22] = tested on: MV4-11; experiment: Induction of apoptosis in human MV4-11 cells assessed as necrotic cells at 50 uM after 72 hrs by annexin V/FITC and propidium iodide staining-based flow cytometric analysis (reference value: 0.04 %); format: functional

- inhibition [1]: Active
- IC50 [2]: 8.29 µM
- inhibition [3]: < 40%
- inhibition [4]: < 40%
- inhibition [5]: < 40%
- inhibition [6]: < 40%
- inhibition [7]: < 40%
Structure (SMILES): Fc1cccc(-c2nn3c(Cn4nnc5ccccc54)nnc3s2)c1
- Activity [8]: 67.64%
- Activity [9]: 5.8%
- Activity [10]: 25.38%
- Activity [11]: 0.99%
- Activity [12]: 15.82%
- Activity [13]: 82.24%
- Activity [14]: 0%
- viability at 6.25 µM [15]: 24.2%
- Activity [16]: 49.5%
- viability at 12.5 µM [17]: 10.6%
- Activity [18]: 35.5%
- viability at 25 µM [19]: 6.76%
- Activity [20]: 1.6%
- viability at 50 µM [21]: 3.75%
- Activity [22]: 0.28%
